Measurements from ChEMBL document CHEMBL4007441, “Novel Design of Heptad Amphiphiles To Enhance Cell Selectivity, Salt Resistance, Antibiofilm Properties and Their Membrane-Disruptive Mechanism” (J Med Chem, 2017).
The source made the active and inactive calls. No cut-off for these calls is given here.

Columns and labels:
Staphylococcus aureus = assay: Antibacterial activity against Staphylococcus aureus ATCC 29213 after 18 hrs by broth microdilution method; type: functional; details: ATCC 29213, 18 h
In short: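 Broth microdilution. Exponential-phase bacteria grown in MHB at 37 °C, diluted to about 1 × 10^6 CFU/mL in MHB and mixed 1:1 with two-fold dilutions of peptide. MIC is the lowest concentration with no visible turbidity after 18 h at 37 °C. Controls were uninoculated broth and peptide-free culture. At least three repeats, duplicates each.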

Pseudomonas aeruginosa [1] = assay: Antibacterial activity against Pseudomonas aeruginosa ATCC 27853 after 18 hrs by broth microdilution method; type: functional; details: ATCC 27853, 18 h
In short: (§1)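 Broth microdilution in Mueller-Hinton broth. Exponential-phase bacteria (37 °C, 220 rpm shaking) were diluted to about 1 × 10^6 CFU/mL and mixed 1:1 with two-fold serial peptide dilutions. MIC is the lowest concentration with no visible turbidity after 18 h at 37 °C. Controls were uninoculated MHB and untreated culture. Run at least three times, two replicates each.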

Pseudomonas aeruginosa [2] = assay: Antibacterial activity against Pseudomonas aeruginosa CICC 21625 after 18 hrs by broth microdilution method; type: functional; details: CICC 21625, 18 h; in short: as §1
Pseudomonas aeruginosa [3] = assay: Antibacterial activity against Pseudomonas aeruginosa CICC 21630 after 18 hrs by broth microdilution method; type: functional; details: CICC 21630, 18 h; in short: as §1
Pseudomonas aeruginosa [4] = assay: Antibacterial activity against ceftazidime-resistant Pseudomonas aeruginosa 11431 after 18 hrs by broth microdilution method; type: functional; details: Pseudomonas aeruginosa, 11431, 18 h; in short: as §1
Pseudomonas aeruginosa [5] = assay: Antibacterial activity against Pseudomonas aeruginosa 21328 clinical isolate after 18 hrs by broth microdilution method; type: functional; details: Pseudomonas aeruginosa, 21328, 18 h
Pseudomonas aeruginosa [6] = assay: Antibacterial activity against Pseudomonas aeruginosa 26305 clinical isolate after 18 hrs by broth microdilution method; type: functional; details: Pseudomonas aeruginosa, 26305, 18 h
Pseudomonas aeruginosa [7] = assay: Antibacterial activity against Pseudomonas aeruginosa ATCC 27853 assessed as induction of cytoplasmic membrane depolarization after 90 min incubation under dark condition by diSC3-5 dye-based fluorescence analysis; type: functional
In short: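 Exponential-phase cells were washed three times in 5 mM HEPES (pH 7.4). diSC3-5 (0.4 µM final) and KCl (0.1 M final) were added, then the cells were incubated 90 min at 37 °C in the dark. Peptide at a range of concentrations was added and fluorescence followed at ex 622/em 670 nm. Three independent experiments, duplicates each.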

Pseudomonas aeruginosa [8] = assay: Antibacterial activity against Pseudomonas aeruginosa ATCC 27853 assessed as induction of membrane distortion at MIC after 1 hr by SEM analysis; type: functional
In short: (§2)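 For SEM, exponential-phase cells were washed in PBS pH 7.4, set to OD600 0.2 and exposed to 1 × MIC for 60 min at 37 °C. They were fixed in 2.5% glutaraldehyde at 4 °C overnight, dehydrated through graded ethanol and tert-butanol, dried, gold-coated and imaged. Untreated control. At least three repeats, duplicates.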

Pseudomonas aeruginosa [9] = assay: Antibacterial activity against Pseudomonas aeruginosa ATCC 27853 assessed as induction of membrane damage at MIC after 1 hr by SEM analysis; type: functional; in short: as §2
Pseudomonas aeruginosa [10] = assay: Antibacterial activity against Pseudomonas aeruginosa ATCC 27853 assessed as induction of membrane corrugation at MIC after 1 hr by SEM analysis; type: functional; in short: as §2
Pseudomonas aeruginosa [11] = assay: Antibacterial activity against Pseudomonas aeruginosa ATCC 27853 assessed as induction of membrane damage at MIC after 1 hr by TEM analysis; type: functional
In short: (§3)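 For TEM, exponential-phase cells were washed in PBS pH 7.4, adjusted to OD600 0.2 and treated at 1 × MIC for 60 min at 37 °C. Fixation was 2.5% glutaraldehyde at 4 °C overnight, then 2% osmium tetroxide for 70 min. Samples went through a graded ethanol series, ethanol/acetone and acetone before imaging. Untreated control.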

Pseudomonas aeruginosa [12] = assay: Antibacterial activity against Pseudomonas aeruginosa ATCC 27853 assessed as induction of intracellular content dispersion at MIC after 1 hr by TEM analysis; type: functional, cell-based; in short: as §3
RAW264.7 = assay: Inhibition of LPS-induced NO production in mouse RAW264.7 cells at 10 mg/L after 18 hrs by Griess assay; type: functional, cell-based
In short: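 RAW264.7 cells (5 × 10^5/well) were stimulated with LPS at 100 ng/mL, with or without peptide at 10 mg/L, for 18 h at 37 °C. Nitrite in the medium was measured with Griess reagent at 540 nm against a NaNO2 standard curve. Three independent experiments.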

Pseudomonas aeruginosa [13] = assay: Antibacterial activity against Pseudomonas aeruginosa ATCC 27853 after 18 hrs in presence of NH4Cl by broth microdilution method; type: functional; details: ATCC 27853, 18 h
In short: (§4)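 Broth microdilution MIC against ATCC 27853 in Mueller-Hinton broth with added salt at final concentrations: NaCl 150 mM, KCl 4.5 mM, NH4Cl 6 µM, ZnCl2 8 µM, FeCl3 4 µM. Inoculum about 1 × 10^6 CFU/mL from exponential phase, mixed 1:1 with two-fold peptide dilutions. MIC read as no visible turbidity after 18 h at 37 °C.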

Pseudomonas aeruginosa [14] = assay: Antibacterial activity against Pseudomonas aeruginosa ATCC 27853 after 18 hrs in presence of ZnCl2 by broth microdilution method; type: functional; details: ATCC 27853, 18 h; in short: as §4
Pseudomonas aeruginosa [15] = assay: Antibiofilm activity against Pseudomonas aeruginosa ATCC 27853 assessed as reduction in cell density of biofilm at 4 times MIC after 1 hr by SEM analysis; type: functional
In short: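 Biofilm imaging: biofilms grown on sterile coverslips in 12-well wells were treated with peptides at 4 × MIC for 1 h, then fixed overnight in 2.5% glutaraldehyde and viewed by SEM. Untreated control. At least three repeats.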

Escherichia coli = assay: microbe, parasite or virus in culture; details: ATCC 25922, 18 h
Pseudomonas aeruginosa [16] = assay: Antibacterial activity against Pseudomonas aeruginosa ATCC 27853 assessed as induction of membrane integrity disruption at MIC after 15 mins by PI-staining based flow cytometry (reference value: 4.7%)

Row | Substance | MIC (Staphylococcus aureus) | MIC (Pseudomonas aeruginosa [1]) | MIC (Pseudomonas aeruginosa [2]) | MIC (Pseudomonas aeruginosa [3]) | MIC (Pseudomonas aeruginosa [4]) | MIC (Pseudomonas aeruginosa [5]) | MIC (Pseudomonas aeruginosa [6]) | Activity (Pseudomonas aeruginosa [7]) | Activity (Pseudomonas aeruginosa [8]) | Activity (Pseudomonas aeruginosa [9]) | Activity (Pseudomonas aeruginosa [10]) | Activity (Pseudomonas aeruginosa [11]) | Activity (Pseudomonas aeruginosa [12]) | inhibition (RAW264.7) | MIC (Pseudomonas aeruginosa [13]) | MIC (Pseudomonas aeruginosa [14]) | Activity (Pseudomonas aeruginosa [15]) | MIC (Escherichia coli) | Activity (Pseudomonas aeruginosa [16])
1 | H-LRRLRRRWWWRRRLRRL-NH2 | 8 µg/mL | 4 µg/mL | 8 µg/mL | 4 µg/mL | 4 µg/mL | 4 µg/mL | 4 µg/mL | Dose-dependent effect | Active | Active | Active | Active | Active | Active | 4 µg/mL | 8 µg/mL | Active | 4 µg/mL | 99.5%
2 | H-LRRLRRRWWRRRLRRL-NH2 | 8 µg/mL | 8 µg/mL | 16 µg/mL | 8 µg/mL | 16 µg/mL | 32 µg/mL | 8 µg/mL | – | – | – | – | – | – | Active | 8 µg/mL | 8 µg/mL | Active | 16 µg/mL | –
